Results from ChEMBL document CHEMBL1155935, “Epoxydons and a pyrone from the marine-derived fungus Nigrospora sp. PSU-F5” (2008).
In brackets after ≈: the same amount, converted by molar mass. Activity calls are given as the source filed them. The rule behind the calls is not given here.

Tests used:
Staphylococcus aureus [1] = assay: Antimicrobial activity against methicillin-resistant Staphylococcus aureus; assay type: functional
In short: (§1)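 Agar microdilution MIC. Compounds in DMSO, serially 2-fold diluted and mixed 1:100 into melted Mueller-Hinton agar, giving final concentrations of 0.03–128 µg/mL. Strains were S. aureus ATCC 25923 and MRSA SK1. Inocula were spotted onto the agar and incubated at 35 °C for 18 h. MIC was the lowest concentration preventing visible growth. Vancomycin was the positive control; DMSO agar was the growth control.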

Staphylococcus aureus [2] = assay: Antimicrobial activity against Staphylococcus aureus; assay type: functional; in short: as §1

C/C=C(\C)c1cc(OC)cc(=O)o1
Activity (Staphylococcus aureus [1]): inactive
Activity (Staphylococcus aureus [2]): inactive

CC1=CC(=O)CC(C)(C)[C@@]1(O)/C=C/C(C)=C\C(=O)O[C@H]1C(=O)C(CO)=C[C@@H](O)[C@@H]1O [NIGROSPOXYDON A]
MIC (Staphylococcus aureus [1]): > 128 µg/mL
MIC (Staphylococcus aureus [2]): 64 µg/mL (≈ 152 µM)

CC1=CC(=O)CC(C)(C)[C@@]1(O)/C=C/C(C)=C\C(=O)O
Activity (Staphylococcus aureus [1]): inactive
Activity (Staphylococcus aureus [2]): inactive

O=C1C(CO)=C[C@@H](O)[C@H]2O[C@@H]12 [EPOXYDON]
MIC (Staphylococcus aureus [1]): 128 µg/mL (≈ 820 µM)
MIC (Staphylococcus aureus [2]): 128 µg/mL (≈ 820 µM)

COc1cc(/C(C)=C/CO)oc(=O)c1
Activity (Staphylococcus aureus [1]): inactive
Activity (Staphylococcus aureus [2]): inactive

O=C(O[C@H]1C(=O)C(CO)=C[C@@H](O)[C@@H]1O)c1cccc(O)c1
Activity (Staphylococcus aureus [1]): inactive
Activity (Staphylococcus aureus [2]): inactive

COC(=O)C(Cc1ccccc1)OC(CC(C)C)C(=O)O[C@H]1C(=O)C(CO)=C[C@@H](O)[C@@H]1O (stereo partly specified)
Activity (Staphylococcus aureus [1]): inactive
Activity (Staphylococcus aureus [2]): inactive

CC1=CC(=O)CC(C)(C)[C@H]1/C=C/C(C)=C\C(=O)O
Activity (Staphylococcus aureus [1]): inactive
Activity (Staphylococcus aureus [2]): inactive
